Experimental findings from ChEMBL document CHEMBL1909527, “Asymmetric synthesis and biological evaluation of N-cyclohexyl-4-[1-(2,4-dichlorophenyl)-1-(p-tolyl)methyl]piperazine-1-carboxamide as hCB1 receptor antagonists” (Eur J Med Chem, 2011) are described below.

A short description of data set [1]: Cmax in Sprague-Dawley rat at 10 mg/kg, po by LC/MS/MS analysis. It counts as ADME, organism-based. Details: dose 10 mg/kg, route oral. The note with it: in vivo. In a few lines: (§1)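 Sprague-Dawley rats dosed orally at 10 mg/kg; blood drawn at various time points into lithium heparin tubes, centrifuged, plasma stored at −20 °C until analysis. Values are mean ± SEM of at least three experiments.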

Data set [2] is described as follows: Tmax in Sprague-Dawley rat at 10 mg/kg, po by LC/MS/MS analysis. It counts as ADME, organism-based. Also noted: dose 10 mg/kg, route oral. The note with it: in vivo. In a few lines: as §1
A short description of data set [3]: Oral bioavailability in Sprague-Dawley rat at 10 mg/kg by LC/MS/MS analysis. Type of data set: ADME, organism-based. To be noted: in vivo. In a few lines:
as §1

A short description of data set [4]: Half life in Sprague-Dawley rat at 10 mg/kg, po by LC/MS/MS analysis. To be noted: in vivo. Type of data set: ADME, organism-based. Also noted: dose 10 mg/kg, route oral. In a few lines: as §1
The nature of data set [5]: Ratio of drug level in brain to plasma in Sprague-Dawley rat at 10 mg/kg, po measured 9 hrs post dose by LC/MS/MS analysis. It counts as ADME, organism-based. Details: dose 10 mg/kg, route oral. The note with it: read-out: BPR. Summed up: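 Rats given 10 mg/kg orally and sacrificed at 3, 5 and 9 h post-dose; whole brain and blood collected and stored at −20 °C; brain/plasma ratio reported at 9 h. Mean ± SEM, at least three experiments.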

Data set [6] is described as follows: AUC (0 to infinity) in Sprague-Dawley rat at 10 mg/kg, po by LC/MS/MS analysis. To be noted: plasma. It counts as ADME, organism-based. Also noted: time infinity, dose 10 mg/kg, route oral. Summed up:
as §1

Data set [7] addresses T1, Cannabinoid receptor 1 (Homo sapiens, UniProt P21554). The experiment in a line: Antagonist activity at human CB1 receptor expressed in CHO cells coexpressing Galpha15/16 assessed as inhibition of CP55940-induced Ca2+ release after 10 mins by micro plate reader assay. Type of data set: functional, cell-based. Summed up:
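CHO-hCB1 cells co-expressing Gα15/16 loaded with fluo-4 AM in HBSS (with […] sulfinpyrazone, pH 7.4) at 37 °C for 50 min, washed, then given test compound at various concentrations (DMSO final 1%) for 10 min at room temperature before CP55940 addition; intracellular calcium read at ex 485/em 525 nm. Triplicate; IC50 from dose-response curves, mean ± SEM, n = 3.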

Another data set concerns the target Cannabinoid receptor 2 (Homo sapiens, UniProt P34972). The experiment in a line: Displacement of [3H]-CP-55940 from human CB2 receptor expressed in CHO cells pretreated for 10 mins measured after 3 hrs by scintillation counting. Type of data set: cell-based. Summed up: (§2)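 Whole-cell binding in CHO cells stably expressing hCB1 or hCB2, serum-starved in serum-free F12 for 3 h, pretreated with varying compound concentrations 10 min, then [3H]-CP-55940 added; 3 h at 37 °C. Cells washed 5× with warm PBS, lysed in PBS/1% SDS, bound radioactivity counted. Triplicate; Ki from nonlinear-regression IC50 via Cheng-Prusoff; mean ± SEM, n = 3 independent experiments.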

Data set [8] relates to Mus musculus. The experiment in a line: Antiobesity activity in diet-induced obese C57BL/6J mouse assessed as reduction in food intake at 10 mg/kg, po qd for 35 days. Type of data set: functional, organism-based. Also noted: dose 10 mg/kg. In a few lines: (§3)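 DIO mice aged 20–24 weeks, kept on high-fat diet throughout, group-housed at 25 °C on a 12 h/12 h light-dark cycle, conditioned to water gavage for 5 days. Dosed orally once daily for 35 days with vehicle (0.1% Tween 80) or compound at 10 mg/kg, 1 h before dark cycle; n = 9–10/group. Food intake and body weight measured weekly; visceral fat mass at study end.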

Data set [9] has as its system Mus musculus. Briefly: Antiobesity activity in diet-induced obese C57BL/6J mouse assessed as reduction of body weight at 10 mg/kg, po qd for 35 days. It counts as functional, organism-based. Also noted: dose 10 mg/kg. Summed up:
as §3

Data set [10] concerns the target T1, Cannabinoid receptor 1. The experiment in a line: Displacement of [3H]-CP-55940 from human CB1 receptor expressed in CHO cells pretreated for 10 mins measured after 3 hrs by scintillation counting. Type of data set: cell-based. In a few lines:
as §2

Data set [11] deals with Mus musculus. The experiment in a line: Antiobesity activity in diet-induced obese C57BL/6J mouse assessed as reduction in visceral fat mass at 10 mg/kg, po qd for 35 days. Type of data set: functional, organism-based. Also noted: dose 10 mg/kg. In a few lines:
as §3

Active and inactive are the calls of the source. No cut-off for these calls is given here.

T1 sequence (P21554 whole entry): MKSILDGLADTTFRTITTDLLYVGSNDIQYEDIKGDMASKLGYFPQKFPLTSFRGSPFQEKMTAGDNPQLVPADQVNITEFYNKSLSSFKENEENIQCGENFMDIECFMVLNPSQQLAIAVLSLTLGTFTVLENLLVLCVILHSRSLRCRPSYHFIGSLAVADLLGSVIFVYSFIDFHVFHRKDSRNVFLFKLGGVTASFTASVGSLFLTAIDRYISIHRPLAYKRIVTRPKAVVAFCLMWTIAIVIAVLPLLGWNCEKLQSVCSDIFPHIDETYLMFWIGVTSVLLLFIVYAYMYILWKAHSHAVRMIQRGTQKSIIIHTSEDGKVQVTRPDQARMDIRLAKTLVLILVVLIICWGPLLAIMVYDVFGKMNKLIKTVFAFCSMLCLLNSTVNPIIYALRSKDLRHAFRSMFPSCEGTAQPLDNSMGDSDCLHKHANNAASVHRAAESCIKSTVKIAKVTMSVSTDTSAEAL
Sequence of Cannabinoid receptor 2 (P34972 whole entry): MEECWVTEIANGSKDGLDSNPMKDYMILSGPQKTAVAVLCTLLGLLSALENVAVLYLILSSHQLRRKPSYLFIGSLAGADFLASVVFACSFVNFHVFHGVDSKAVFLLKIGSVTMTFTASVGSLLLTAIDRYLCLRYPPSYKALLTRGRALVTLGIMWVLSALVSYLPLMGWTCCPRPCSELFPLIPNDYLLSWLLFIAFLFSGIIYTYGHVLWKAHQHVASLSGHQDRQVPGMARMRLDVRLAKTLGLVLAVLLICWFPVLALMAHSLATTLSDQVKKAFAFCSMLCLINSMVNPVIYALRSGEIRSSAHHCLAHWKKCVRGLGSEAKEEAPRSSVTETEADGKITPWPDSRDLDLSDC

As to `Cc1ccc(C(c2ccc(Cl)cc2Cl)N2CCN(C(=O)NC3CCCCC3)CC2)cc1` (racemic), in data set [1], the peak level (Cmax) was 180 ng/mL. In data set [2], the Tmax amounted to 2.4 h. For the same compound, the bioavailability in [3] was found to be 8%. The compound further had a half-life in [4] of 2.3 h. Moreover, the Kp at 9 h in [5] came to 0.91. For the same compound, the AUC(0-inf) in data set [6] amounted to 883 ng·h/mL.
In turn, `Cc1ccc([C@@H](c2ccc(Cl)cc2Cl)N2CCN(C(=O)NC3CCCCC3)CC2)cc1` showed a Cmax in [1] of 128 ng/mL. Besides, the IC50 at Cannabinoid receptor 1 [7] is 21.5 nM. Besides, the Ki at Cannabinoid receptor 2 turned out to be 242 nM; at Cannabinoid receptor 1 [10], 1.1 nM. Moreover, the result in the data set with Mus musculus [8] and in the data set on Mus musculus [9] was inactive. Besides, in [2], the Tmax is 1.3 h. This compound came in with a bioavailability in data set [3] of 6%. In addition, in [4], the half-life was 3.4 h. Besides, in [5], the Kp at 9 h worked out at 1.42. Moreover, in data set [6], the total exposure AUC(0-inf) came to 695 ng·h/mL.
With `Cc1ccc([C@H](c2ccc(Cl)cc2Cl)N2CCN(C(=O)NC3CCCCC3)CC2)cc1`, the Cmax in data set [1] is 116 ng/mL. Further, the 50% inhibitory concentration (IC50) at Cannabinoid receptor 1 [7] was found to be 0.9 nM. The results for the Ki on Cannabinoid receptor 2 and at Cannabinoid receptor 1 [10] were 227 nM and 0.2 nM, respectively. In addition, the outcome with Mus musculus [8] was inactive. The result in the data set on Mus musculus [9] and in the data set with Mus musculus [11] was Active. Also, the Tmax in data set [2] worked out at 1.2 h. In addition, the bioavailability in data set [3] stood at 15%. The compound further displayed a half-life in data set [4] of 3.8 h. Further, in [5], the Kp at 9 h worked out at 0.88. Moreover, the AUC(0-inf) in [6] was determined as 655 ng·h/mL.
